Bioassay records: PubChem BioAssay, several laboratories
GC-B act – GC-B (human) receptor activation; activation, % at 10 µM; AID 1920062; P20594; HEK293-GC-B cells, CNP EC30, cGMP TR-FRET; 0% at EC30 CNP, 100% saturating CNP; 0.11% of 370,000 active;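 active = activation at 10 µM reaching about 35% in either raw or pattern-adjusted values, limit read from the data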
NSD2 inh – inhibitors of human histone methyltransferase NSD2. O96028. NSD2 peptide methylation, AlphaScreen, 120 min. inhibition, % at 12.5 µM. 0.54% of 310,000 active. AID 743445; in the data active = inhibition above about 50%
CaV13 FRET inh – Primary screen for inhibitors of IQ motif and Ca2+-dependent inactivation inhibitor domain binding in CACNA1D, Förster resonance energy transfer in living cells, … | HEK cells, CFP/YFP FRET ICDI-IQ, plate reader, 10 min; percent FRET-ratio fall versus neutral wells | inhibition, % at 12.3 µM | 0.098% of 340,000 active;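 active = mean replicate inhibition of at least 30% and at least 1% of replicates passing that level; inconclusive = only one of the two criteria is met; inactive = neither criterion is met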;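 note: 0% = median of the neutral control wells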
NPR1 activator – GC-A (human) enzyme activation | activation, % at 10 µM | P16066 | AID 1671463 | 0.14% of 370,000 active | HEK293 GC-A cells, cGMP TR-FRET, EC30 ANP; 0% at EC30 ANP, 100% saturating ANP; in the data active = activation above about 40%
CASP6 VEID inh – caspase-6 (human) enzyme inhibition; P55212; purified caspase-6, Z-VEID-R110 cleavage fluorescence; inhibition, % at 12.5 µM; 0.53% of 350,000 active; AID 686996;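 active = mean inhibition across replicates at least about 35%, with every replicate also reaching that limit, limit read from the data; inconclusive = only one of the two criteria met; inactive = neither criterion met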;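 note: 0% = median of neutral control wells and 100% = no fluorescence left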
Target sequence (P55212 24-179 limits assumed): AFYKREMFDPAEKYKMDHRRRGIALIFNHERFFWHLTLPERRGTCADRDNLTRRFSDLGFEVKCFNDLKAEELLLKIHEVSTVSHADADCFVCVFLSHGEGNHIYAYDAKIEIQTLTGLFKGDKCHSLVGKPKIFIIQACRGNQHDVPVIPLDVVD
Target sequence (P55212 194-293 limits assumed): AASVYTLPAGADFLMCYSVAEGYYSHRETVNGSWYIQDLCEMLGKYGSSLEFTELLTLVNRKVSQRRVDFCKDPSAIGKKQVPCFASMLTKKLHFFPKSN
FN deposition inh – fibronectin deposition inhibition. AH1F fibroblasts, Alexa488-fibronectin deposition fluorescence, overnight. inhibition, % at 12.6 µM. 0.086% of 350,000 active;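 active = mean inhibition across replicates of 30% or more, regardless of how many single replicates reach that level; inconclusive = mean under 30% yet at least half of replicates reach 30%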;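 note: positive control wells lacked labelled fibronectin entirely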
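Assay system: AH1F fibroblasts assembling fluorescent fibronectin matrix; Amount: 10000 AH1F cells per well; Buffer or medium: DMEM, 2% serum; Probe or stimulus: Alexa488-fibronectin, 24 nM final in well; Doses: single compound dose, delivered by pin transfer; Incubation: 1 h adhesion, overnight exposure; Measured by: fluorescence 485/525 nm; Read-out: fibronectin deposition inhibition.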
Starred values were filed as active, the others as inactive; ? = inconclusive; / = no result shown; + = active, no number. Compounds with a hit are over-represented: about 0.99% of the library has one in this group of screens.

SMILES | GC-B act | NSD2 inh | CaV13 FRET inh | NPR1 activator | CASP6 VEID inh | FN deposition inh
COc1ccc(CN(C2CCCC2)S(=O)(=O)c2ccc(-n3cnnn3)cc2)cc1OC | 0 | -3 | -3 | -4 | / | 31*
COc1cc2c(cc1OC)/C(=C/C(=O)c1ccc(F)cc1)NCC2 | 1 | 11 | -3 | -6 | 44* | 5
C[C@@H]1CCCCO[C@@H](CN(C)C(=O)NC2CCCCC2)[C@@H](C)CN([C@@H](C)CO)C(=O)c2cc(NC(=O)Nc3ccc4c(c3)OCO4)ccc2O1 | / | / | / | / | 1 | -6
COc1cc(CN2CCc3ccccc3C2)cc([N+](=O)[O-])c1O | 1 | -1 | -2 | 0 | 47* | 0
CCCCCCc1cc2cc(S(=O)(=O)c3ccc(Cl)cc3)c(=O)oc2cc1O | 0 | / | / | 6 | -1 | -12
CC(=O)c1coc2c1cc(O)c1ccccc12 | -7 | / | -5 | 23 | / | -2
CCNC(=O)[C@@H]1[C@@H](CO)[C@@H]2Cn3c(ccc(-c4cccc(F)c4)c3=O)[C@@H]2N1Cc1cc(F)ccc1F | / | / | / | / | 0 | /
Cc1csc(=O)n1CC(=O)OCC(=O)NCc1ccc(F)cc1 | -2 | -1 | -6 | 3 | 59* | -6
C[C@@H]1CCCCO[C@@H](CN(C)S(=O)(=O)c2cccs2)[C@H](C)CN([C@@H](C)CO)C(=O)c2cc(NC(=O)c3ccncc3)ccc2O1 | / | / | / | / | -2 | -2
CC(=O)Nc1ccc(S(=O)(=O)NC2=C(N3CCN(C)CC3)C(=O)c3ccccc3C2=O)cc1 | -4 | 29 | -7 | -2 | 44* | -1
CCO/C=C1/C(=O)N(Cc2ccccc2)C(=O)c2ccccc21 | 0 | 4 | -2 | -3 | 94* | -11
O=[N+]([O-])c1ccc(N2CCCC2)cc1N1CCCC1 | 4 | 53* | -8 | -1 | / | /
Cc1c(C#N)c(N)nc2c3c(sc12)NC(=O)CC3c1ccccc1 (stereo unspecified) | 18 | 65* | -4 | 11 | / | 0
CC1CN(C(=O)C2CCCCC2)C(C)CN1C(=O)C1CCCCC1 (stereo unspecified) | 4 | -10 | -8 | -2 | / | /
CCc1ccc2nc3c(c(C(=O)O)c2c1)CCC3 | 2 | 2 | -4 | 0 | / | 8
O=C(COC(=O)/C=C/c1ccc(Cl)cc1)NCCC1=CCCCC1 | 0 | -1 | -3 | 3 | / | 32*
CCOC(=O)c1cnc2c(c(C)nn2-c2ccc(C)cc2)c1Cl | -11 | -3 | -20 | 60* | -5 | 0
CN(C)c1ccc(NC(=O)C2C3C=CC(C3)C2C(=O)O)cc1 (stereo unspecified) | -25 | / | -20 | -6 | 42* | -1
CCOC(=O)C1CCN(C(=O)COC(=O)c2ccc([N+](=O)[O-])o2)CC1 | 1 | 46 | -2 | 1 | 56* | 8
COc1ccccc1S(=O)(=O)N[C@@H]1C=C[C@@H](CC(=O)N2CCOCC2)O[C@H]1CO | / | / | / | / | 53* | -5
O=C(CSc1nnnn1-c1ccc(Cl)cc1)N1CCNC1=O | 0 | -6 | -5 | 2 | -2 | -10
COc1ccc(/C=N/NC(=O)CCN2CCN(c3ccccc3)CC2)c(OC)c1OC | 0 | -1 | -7 | -1 | / | /
COc1cc(-c2nc3cnccn3c2Nc2ccc(C(C)C)cc2)ccc1O | 1 | -1 | -7 | 55* | -1 | /
O=C(N/N=C/c1ccc(N2CCCC2)c([N+](=O)[O-])c1)c1cccnc1 | -7 | 0 | -1 | -7 | 4 | 31*
O=C(c1ccccc1)N(Cc1cccs1)C1CCS(=O)(=O)C1 (stereo unspecified) | -2 | -1 | -8 | 0 | 11 | /
SMILES | GC-B act | NSD2 inh | CaV13 FRET inh | NPR1 activator | CASP6 VEID inh | FN deposition inh
CCCNC(=O)N1C[C@@H](O)COC[C@@H]2O[C@@H](CC(=O)N[C@H]3CCN(Cc4ccccc4)C3)CC[C@H]21 | / | / | / | / | 0 | -16
Cc1cc(Br)c2nc3c(c(C(=O)O)c2c1)CCCCC3 | 18 | -3 | -8 | 64* | / | /
CN(C)C=Nc1nc2c(Br)ccc(Br)c2cc1C(=O)NCC(C)(C)C | -8 | / | / | 48* | / | /
CCc1nc(SCC(=O)c2ccccc2)c2ccccc2n1 | 1 | 20 | 39* | 2 | 6 | -12
Cc1ccc(S(=O)(=O)NCC[C@H]2CC[C@H](NC(=O)CCN3CCCCC3)[C@@H](CO)O2)cc1 | / | / | / | / | -1 | 6
C[C@H](CO)N1C[C@H](C)[C@H](CN(C)C(=O)Nc2ccccc2)OCCCC[C@H](C)Oc2ccc(NS(=O)(=O)c3ccc(F)cc3)cc2C1=O | / | / | / | / | / | 3
CC(NC(=O)/C(C#N)=C/c1ccc(Cl)c([N+](=O)[O-])c1)c1ccccc1 (stereo unspecified) | 0 | -3 | -18 | 55* | -3 | 2
O=C(Cc1cccc([N+](=O)[O-])c1)Nc1cccc(C(=O)N2CCOCC2)c1 | -1 | / | -5 | 1 | -3 | 6
Nc1ccc(Sc2ccccc2Cl)nc1 | -1 | / | -3 | -1 | 43* | 4
C[C@H](CO)N1C[C@H](C)[C@@H](CN(C)C(=O)Nc2cccc3ccccc23)OCCCC[C@H](C)Oc2ccc(NC(=O)Nc3ccc4c(c3)OCO4)cc2C1=O | / | / | / | / | 0 | /
CCc1ccccc1S(=O)(=O)Cc1ccc(C(=O)N2CCN(c3ccccc3OC)CC2)o1 | -2 | / | 55* | 3 | 1 | 6
Cc1ccc(/C=C(\CCC(=O)O)c2nc3ccccc3s2)cc1[N+](=O)[O-] | -10 | 0 | -5 | 4 | 11 | -8
C[C@@H]1CN([C@H](C)CO)C(=O)c2cccc(NC(=O)C3CC3)c2O[C@@H]1CN(C)S(=O)(=O)c1ccc(F)cc1 | / | / | / | / | 2 | 0
O=C(CCN1C(=O)/C(=C\C=C\c2ccccc2)SC1=S)Nc1ccccc1C(=O)O | -1 | 31 | -5 | -3 | 45* | /
N#Cc1cccc(-c2nnc(SCc3ccccc3C#N)o2)c1 | 38* | 16 | -4 | 35 | / | -1
Cc1c(CC(=O)O)c(=O)oc2c(C)c3occ(-c4ccc(Br)cc4)c3cc12 | 3 | 4 | -4 | 3 | 5 | 5
N#Cc1cccc(-c2ccc([C@H]3[C@@H](CO)N4CCCCN(C(=O)Nc5ccc(F)cc5)C[C@@H]34)cc2)c1 | / | / | / | / | -1 | /
